According to ChEMBL document CHEMBL4017537, “Discovery of a Potent and Specific M. tuberculosis Leucyl-tRNA Synthetase Inhibitor: (S)-3-(Aminomethyl)-4-chloro-7-(2-hydroxyethoxy)benzo[c][1,2]oxaborol-1(3H)-ol (GSK656)” (J Med Chem, 2017):

Columns and labels:
Format in all cases: ADME, organism-based
[1] = Oral bioavailability in C57BL/6 mouse at 26.1 mg/kg administered as single dose via gavage measured up to 24 hrs by LC-MS/MS analysis; settings: in vivo
[2] = Cmax in C57BL/6 mouse at 26.1 mg/kg administered as single dose via oral gavage measured up to 24 hrs by LC-MS/MS analysis; set-up: dose 26.1 mg/kg, route oral; settings: in vivo
[3] = Tmax in CD-1 mouse at 30 mg/kg administered via oral gavage after 24 hrs by LC-MS/MS analysis; settings: in vivo
[4] = tested on: Mus musculus; assay: Dose normalized AUC (0 to 24 hrs) in C57BL/6 mouse at 30 mg/kg administered as single dose via oral gavage by LC-MS/MS analysis; settings: in vivo
[5] = Volume of distribution at steady state in C57BL/6 mouse at 5.5 mg/kg, iv administered as single dose measured up to 24 hrs by LC-MS/MS analysis; settings: in vivo, read-out: Vdss
In short: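 C57BL/6 female mice (18−20 g) got one intravenous dose in saline. Whole blood (15 μL) was taken by lateral tail-vein puncture from each of 3 mice at 5, 15 and 30 min and at 1, 2, 4, 8 and 24 h postdose, and drug concentrations were measured in peripheral blood.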

Row | SMILES | bioavailability [1] [%] | Cmax [2] [ng/mL] | Tmax [3] [min] | AUC/dose [4] [µg·h/mL] | Vd [5] [L/kg]
1 | CCOc1ccc(Br)c2c1B(O)O[C@@H]2CN | 100 | 11100 | 30 |  | 
2 | Cl.NC[C@H]1OB(O)c2c(OCCO)ccc(Cl)c21 |  |  |  | 2.94 | 2.3
